Measurements pooled from the literature.
Compare with care: the assays were run in different laboratories.
Medium: plasma

Compound	species	route	dose	setting	quantity	result
CCN(CC)C(=O)[C@@]1(c2ccccc2)C[C@H]1CN	male cynomolgus monkey	oral	30 mg/kg	–	half-life	6.3 h
CN(C(=O)n1cnc(-c2ccc[n+]([O-])c2)c1)C1CCCCC1	male cynomolgus monkey	oral	0.3 mg/kg	–	half-life	2.2 h
CC(C)(O)c1cn(-c2ccc(-c3cc(F)c(CO)c(S(C)(=O)=O)c3)cc2F)c(C(C)(C)c2c(Cl)cccc2Cl)n1	male cynomolgus monkey	intravenous	1 mg/kg	single dose	half-life	10 to 12 h
CCCC[C@@H]1NC(=O)[C@H](Cc2ccc(O)cc2)NC(=O)[C@@H]2CCCN2C(=O)[C@H](CC(=O)O)NC(=O)[C@H](C)NC(=O)[C@H](Cc2ccccc2)NC(=O)[C@@H]2CSCCC(=O)N3CN(CN(C3)C(=O)CCSC[C@@H](C(=O)N[C@@H](C)C(N)=O)NC1=O)C(=O)CCSC[C@H](NC(C)=O)C(=O)N[C@@H](CC(C)(C)C)C(=O)N1CCC[C@H]1C(=O)N[C@@H](CCC(=O)O)C(=O)N[C@H](CCCCNC(=O)CCc1cn(CCOCCOCCOCCOCCOCCC(=O)N[C@H]3CSCCC(=O)N4CN5CN(C4)C(=O)CCSC[C@H](NC(=O)[C@@H](CC(=O)O)NC(=O)[C@H](Cc4cccc6ccccc46)NC(=O)[C@@H]4CCCN4C3=O)C(=O)N[C@@H](CCSC)C(=O)N[C@@H](CCCCNC(=N)N)C(=O)N[C@@H](CC(=O)O)C(=O)N[C@@H](Cc3c[nH]c4ccccc34)C(=O)N[C@@H](CO)C(=O)N[C@@H]([C@@H](C)O)C(=O)N3CCC[C@H]3C(=O)N3C[C@H](O)C[C@H]3C(=O)N[C@@H](Cc3c[nH]c4ccccc34)C(=O)N[C@H](C(N)=O)CSCCC5=O)nn1)C(=O)N1CCC[C@H]1C(=O)N[C@@H](Cc1ccc(O)cc1)C(=O)N2	cynomolgus monkey	intravenous	1 mg/kg	infusion	half-life	0.5 h
C=CC(=O)N1CC2CC(n3nc(-c4ccc(C(=O)Nc5ccccn5)cc4)c4c(N)ncnc43)CC2C1 (centres unmarked)	male Wistar rat	oral	30 mg/kg	–	Cmax	1260 ng/mL
CCOC(=O)[C@@]12C[C@@H]1[C@@H](n1ccc3c(NC)nc(C#Cc4ccc(Cl)s4)nc31)[C@H](O)[C@@H]2O	male Sprague-Dawley rat	oral	1 mg/kg	–	Cmax	9.97 ng/mL
COc1cc2c3c(n(CCCN4CCOCC4)c(=O)c2cc1OC)-c1cc2c(cc1C3=O)OCO2	male Fischer 344 rat	intravenous	12 mg/m²	single dose	Cmax	406 ng/mL
CCc1cc(C(=O)NC)c2nccc(N3CCc4c(cc(Cn5ccnc5)cc4-c4cn(C)nc4C(F)(F)F)C3=O)c2c1	male Sprague-Dawley rat	oral	50 mg/kg	–	Cmax	18400 ng/mL
